Laboratory results published in ChEMBL document CHEMBL1150820, “New macrolides and furan carboxylic acid derivative from the sponge-derived fungus Cladosporium herbarum” (2001).
Activity calls are given as the source filed them. The calls are words filed in the database; no cut-off is given here.

Tests used:
Staphylococcus aureus [1] = test: Antibacterial activity against Staphylococcus aureus ATCC 25923; format: functional, organism-based
Method in brief: (§1)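 Agar plate diffusion: 5.5 mm susceptibility disks loaded with 5 µg pure compound (1 mg for crude extracts) placed on agar plates seeded with the test organism (B. subtilis 168, S. aureus ATCC 25923, E. coli ATCC 25922 or C. albicans); inhibition zones read after 24 h incubation at 37 °C.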

Escherichia coli [2] = test: Antibacterial activity against Escherichia coli ATCC 25922; format: functional, organism-based; method in brief: as §1
Bacillus subtilis [3] = test: Antibacterial activity against Bacillus subtilis 168; format: functional, organism-based; settings: subsp. subtilis str. 168; method in brief: as §1
Escherichia coli [4] = test: Antibacterial activity against Escherichia coli ATCC 25922 at 5 ug after 24 hrs by agar plate diffusion assay; format: functional, organism-based; method in brief: as §1
Candida albicans = test: Antifungal activity against Candida albicans at 5 ug after 24 hrs by agar plate diffusion assay; format: functional, organism-based; method in brief: as §1
Bacillus subtilis [5] = test: Antibacterial activity against Bacillus subtilis 168 at 5 ug after 24 hrs by agar plate diffusion assay; format: functional; settings: subsp. subtilis str. 168, 24 h, read-out: IZ; method in brief: as §1
Staphylococcus aureus [6] = test: Antibacterial activity against Staphylococcus aureus ATCC 25923 at 5 ug after 24 hrs by agar plate diffusion assay; format: functional; settings: ATCC 25923, 24 h, read-out: IZ; method in brief: as §1

SMILES	Activity (Staphylococcus aureus [1])	Activity (Escherichia coli [2])	Activity (Bacillus subtilis [3])	inhibition zone (IZ) (Escherichia coli [4])	inhibition zone (IZ) (Candida albicans)	zone of inhibition at 5 µg/disc (Bacillus subtilis [5]) [mm]	zone of inhibition at 5 µg/disc (Staphylococcus aureus [6]) [mm]
COC(=O)C(O)CSC1CC(=O)OC(C)CCCCCC(O)C1=O (centres undefined)	inactive	inactive	inactive	–	–	–	–
O=C(O)c1ccc(CO)o1 [SUMIKI'S ACID]	–	–	–	inactive	inactive	7	7
CC1CCCCCC(O)C(=O)C(SC2CC(=O)OC(C)CCCCCC(O)C2=O)CC(=O)O1 (centres undefined)	inactive	inactive	inactive	–	–	–	–
CC(=O)OCc1ccc(C(=O)O)o1 [ACETYL SUMIKI'S ACID]	–	–	–	inactive	inactive	7	7
